These results are taken from ChEMBL document CHEMBL1155093 (Bioorg Med Chem Lett, 2008).

In general, IC50 refers to the point on the concentration scale where inhibition reaches its midpoint.

In data set [1] the target is T1, Nuclear receptor subfamily 1 group I member 2 (Homo sapiens, UniProt O75469).
T1 sequence (O75469 whole entry): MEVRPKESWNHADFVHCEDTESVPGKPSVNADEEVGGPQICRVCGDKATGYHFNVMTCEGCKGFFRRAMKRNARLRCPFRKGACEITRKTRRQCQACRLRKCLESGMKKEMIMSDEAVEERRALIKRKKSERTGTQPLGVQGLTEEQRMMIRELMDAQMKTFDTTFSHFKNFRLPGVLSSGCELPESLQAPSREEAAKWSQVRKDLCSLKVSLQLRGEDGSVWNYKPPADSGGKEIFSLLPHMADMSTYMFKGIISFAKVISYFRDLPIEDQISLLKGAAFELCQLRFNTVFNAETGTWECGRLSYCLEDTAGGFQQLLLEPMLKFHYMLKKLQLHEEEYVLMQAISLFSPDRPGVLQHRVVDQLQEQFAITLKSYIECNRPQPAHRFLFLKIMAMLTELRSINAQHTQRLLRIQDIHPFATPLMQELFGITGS
Put plainly: Induction of PXR transactivation in HepG2 cells. The data set is classed as cell-based. Summed up:
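HepG2 cells transiently transfected with PXR-pcDNA3 and Cyp3A-Luc reporter, cryopreserved, then thawed into DMEM with 5% charcoal/dextran FBS. Ten concentrations, 1:3 serial dilution, DMSO 0.1% final; 24 h at 37 °C. Luciferase luminescence read. % activation relative to 10 µM rifampicin (total) and DMSO (blank); EC50 and Emax from concentration–%Act plot.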

Data set [2] addresses T1, Nuclear receptor subfamily 1 group I member 2. Put plainly: Inhibition of refampicin-mediated PXR activation in HepG2 cells. The data set is classed as cell-based. Summed up: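 HepG2 cells transiently co-transfected with PXR-pcDNA3 and Cyp3A-Luc, cryopreserved and thawed into charcoal/dextran-FBS medium. Co-incubated with 10 µM rifampicin plus compound at ten concentrations (1:3 dilution, 0.1% DMSO final), 24 h at 37 °C; luciferase luminescence. Percent inhibition computed; IC50 and Imax taken from the concentration–%Inh plot.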

The next data set deals with Caco-2. Briefly: Cytotoxicity against human Caco-2 cells assessed as viability upto 100 uM by MTT assay. The data set is classed as functional. Summed up: (§1)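 MTT viability read-out; cells exposed to a concentration range of drug for 48 h. Three separate experiments, each run in triplicate.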
The next data set concerns LS174T. Briefly: Cytotoxicity against human LS174T cells assessed as viability upto 100 uM by MTT assay. Format: functional. Summed up:
as §1
A general note: Tetrazolium dyes change colour on reduction, which living cells bring about.

The next data set has as its target Cytochrome P450 3A4 (Homo sapiens, UniProt P08684). Put plainly: Inhibition of CYP3A4 in human liver microsome. Format: ADME, microsomes. In outline: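 Pooled human liver microsomes 0.1 mg/mL, midazolam 5 µM, NADPH 1 mM, 5 min reaction. Time-dependent variant: 30 min preincubation without midazolam, then midazolam added for 5 min. 1-Hydroxymidazolam measured against DMSO control; IC50 and maximum inhibition taken from the concentration–%Inh plot.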
On the technique in general: Liver microsomes are vesicles of endoplasmic reticulum, rich in cytochrome P450 enzymes.

Data set [3] in a line: Cytotoxicity against human CRL cells assessed as viability upto 100 uM by MTT assay. Format: cell-based. The following applies: read-out: Activity. In outline:
as §1

A further data set concerns SK-OV-3. Put plainly: Cytotoxicity against human SKOV3 cells assessed as viability upto 100 uM by MTT assay. Format: functional. Summed up:
as §1

Molecules are shown by their SMILES.

Chain of Cytochrome P450 3A4 (P08684 whole entry): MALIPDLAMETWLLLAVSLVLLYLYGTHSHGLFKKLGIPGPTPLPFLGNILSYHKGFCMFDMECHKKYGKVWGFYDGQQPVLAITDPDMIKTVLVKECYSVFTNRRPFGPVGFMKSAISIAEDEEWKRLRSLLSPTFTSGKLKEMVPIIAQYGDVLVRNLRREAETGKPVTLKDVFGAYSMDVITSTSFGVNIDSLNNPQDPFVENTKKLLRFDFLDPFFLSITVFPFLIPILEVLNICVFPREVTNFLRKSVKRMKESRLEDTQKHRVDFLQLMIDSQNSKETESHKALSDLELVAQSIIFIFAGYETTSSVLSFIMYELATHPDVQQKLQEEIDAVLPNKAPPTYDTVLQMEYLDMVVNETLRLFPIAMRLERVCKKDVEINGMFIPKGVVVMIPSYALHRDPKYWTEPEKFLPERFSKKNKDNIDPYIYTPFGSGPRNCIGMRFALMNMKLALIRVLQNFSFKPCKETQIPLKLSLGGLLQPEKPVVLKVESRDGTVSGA

With `CC(=O)N1CCN(c2ccc(OCC3COC(C)(c4ccc(Cl)cc4Cl)O3)cc2)CC1` (stereo not drawn), the Activity in data set [1] was found to be 10%. Moreover, in data set [2], the “inhibition (INH)” value amounted to 109%.

Turning to `CC(=O)N1CCN(c2ccc(OC[C@H]3CO[C@@](C)(c4ccc(F)cc4F)O3)cc2)CC1`, the Activity in the data set with Caco-2 is listed as 98%; in data set [1], 10%; in the data set with LS174T it was 98%; in the data set on SK-OV-3, 98%. Further, the “inhibition (INH)” value in data set [2] worked out at 103%. For the same compound, the IC50 against Cytochrome P450 3A4 is greater than 40 µM. Moreover, the viability in data set [3] came out at 98%.

`CC(=O)N1CCN(c2ccc(OC[C@H]3CO[C@](Cn4ccnc4)(c4ccc(Cl)cc4Cl)O3)cc2)CC1` [KETOCONAZOLE]: the Activity with Caco-2, in the data set with LS174T and in the data set with SK-OV-3 was 65% throughout. Also, the viability in data set [3] worked out at 65%.
